Data: ChEMBL document CHEMBL3627671, “Novel derivatives of nitro-substituted salicylic acids: Synthesis, antimicrobial activity and cytotoxicity” (Bioorg Med Chem, 2015)
Converted amounts (≈) assume the structure as drawn.

Assays:
[1] = tested on: Mycobacterium tuberculosis; test: Antimycobacterial activity against Mycobacterium tuberculosis H37Rv 331/88 after 14 days; type: functional; conditions: H37Rv 331/88, 336 h
[2] = tested on: Mycobacterium tuberculosis; test: Antimycobacterial activity against Mycobacterium tuberculosis H37Rv 331/88 after 21 days; type: functional; conditions: H37Rv 331/88, 504 h
[3] = tested on: Mycobacterium avium; test: Antimycobacterial activity against Mycobacterium avium 330/80 after 14 days; type: functional; conditions: 330/80, 336 h
[4] = tested on: Mycobacterium avium; test: Antimycobacterial activity against Mycobacterium avium 330/80 after 21 days; type: functional; conditions: 330/80, 504 h
[5] = tested on: Mycobacterium kansasii; test: Antimycobacterial activity against Mycobacterium kansasii 235/80 after 7 days; type: functional; conditions: 235/80, 168 h
In short: (§1)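 Šula's semisynthetic medium micromethod at 37 °C, read after 7, 14 and 21 days. The 1.0 McFarland suspension was diluted 10^-4. MIC determined. 6509/96 is a clinical isolate.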

[6] = tested on: Mycobacterium kansasii; test: Antimycobacterial activity against Mycobacterium kansasii 235/80 after 14 days; type: functional; conditions: 235/80, 336 h; in short: as §1
[7] = tested on: Mycobacterium kansasii; test: Antimycobacterial activity against Mycobacterium kansasii 235/80 after 21 days; type: functional; conditions: 235/80, 504 h; in short: as §1
[8] = tested on: Mycobacterium kansasii; test: Antimycobacterial activity against Mycobacterium kansasii 6509/96 after 7 days; type: functional; conditions: 6509/96, 168 h; in short: as §1
[9] = tested on: Mycobacterium kansasii; test: Antimycobacterial activity against Mycobacterium kansasii 6509/96 after 14 days; type: functional; conditions: 6509/96, 336 h; in short: as §1
[10] = tested on: Mycobacterium kansasii; test: Antimycobacterial activity against Mycobacterium kansasii 6509/96 after 21 days; type: functional; conditions: 6509/96, 504 h; in short: as §1
[11] = tested on: Staphylococcus aureus; test: Antibacterial activity against Staphylococcus aureus CCM 4516/08 after 24 hrs by microdilution broth method; type: functional; conditions: CCM 4516/08, 24 h
[12] = tested on: Staphylococcus aureus; test: Antibacterial activity against Staphylococcus aureus CCM 4516/08 after 48 hrs by microdilution broth method; type: functional; conditions: CCM 4516/08, 48 h
[13] = tested on: Staphylococcus aureus; test: Antibacterial activity against methicillin-resistant Staphylococcus aureus H 5996/08 after 24 hrs by microdilution broth method; type: functional; conditions: H 5996/08, 24 h
[14] = tested on: Staphylococcus aureus; test: Antibacterial activity against methicillin-resistant Staphylococcus aureus H 5996/08 after 48 hrs by microdilution broth method; type: functional; conditions: H 5996/08, 48 h
[15] = tested on: Staphylococcus epidermidis; test: Antibacterial activity against Staphylococcus epidermidis H 6966/08 after 24 hrs by microdilution broth method; type: functional; conditions: H 6966/08, 24 h
In short: (§2)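 Mueller-Hinton broth microdilution (modified M07-A07), pH 7.4 (±0.2). Compounds dissolved in DMSO, tested at final 500 to 0.49 µmol/L. Inoculum in sterile water matched to 0.5 McFarland. Incubated in the dark, humid atmosphere, 35 °C, read at 24 and 48 h visually and at 540 nm. MIC taken as ≥95% growth reduction (IC95) versus control.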

[16] = tested on: Staphylococcus epidermidis; test: Antibacterial activity against Staphylococcus epidermidis H 6966/08 after 48 hrs by microdilution broth method; type: functional; conditions: H 6966/08, 48 h; in short: as §2
[17] = tested on: Enterococcus sp.; test: Antibacterial activity against Enterococcus sp. J 14365/08 after 24 hrs by microdilution broth method; type: functional; conditions: J 14365/08, 24 h; in short: as §2
[18] = tested on: Enterococcus sp.; test: Antibacterial activity against Enterococcus sp. J 14365/08 after 48 hrs by microdilution broth method; type: functional; conditions: J 14365/08, 48 h; in short: as §2
[19] = tested on: Escherichia coli; test: Antibacterial activity against Escherichia coli CCM4517 after 24 hrs by microdilution broth method; type: functional; conditions: CCM4517, 24 h; in short: as §2
[20] = tested on: Escherichia coli; test: Antibacterial activity against Escherichia coli CCM4517 after 48 hrs by microdilution broth method; type: functional; conditions: CCM4517, 48 h; in short: as §2
[21] = tested on: Klebsiella pneumoniae; test: Antibacterial activity against Klebsiella pneumoniae D 11750/08 after 24 hrs by microdilution broth method; type: functional; conditions: D 11750/08, 24 h; in short: as §2
[22] = tested on: Klebsiella pneumoniae; test: Antibacterial activity against Klebsiella pneumoniae D 11750/08 after 48 hrs by microdilution broth method; type: functional; conditions: D 11750/08, 48 h; in short: as §2
[23] = tested on: Klebsiella pneumoniae; test: Antibacterial activity against ESBL-positive Klebsiella pneumoniae J 14368/08 after 24 hrs by microdilution broth method; type: functional; conditions: J 14368/08, 24 h; in short: as §2
[24] = tested on: Klebsiella pneumoniae; test: Antibacterial activity against ESBL-positive Klebsiella pneumoniae J 14368/08 after 48 hrs by microdilution broth method; type: functional; conditions: J 14368/08, 48 h; in short: as §2
[25] = tested on: Pseudomonas aeruginosa; test: Antibacterial activity against Pseudomonas aeruginosa CCM 1961 after 24 hrs by microdilution broth method; type: functional; conditions: CCM 1961, 24 h; in short: as §2
[26] = tested on: Pseudomonas aeruginosa; test: Antibacterial activity against Pseudomonas aeruginosa CCM 1961 after 48 hrs by microdilution broth method; type: functional; conditions: CCM 1961, 48 h; in short: as §2
[27] = tested on: Candida albicans; test: Antifungal activity against Candida albicans ATCC 44859 after 24 hrs by microdilution broth method; type: functional; conditions: ATCC 44859, 24 h
In short: (§3)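 CLSI M27-A3 broth microdilution in RPMI 1640 with glutamine, buffered to pH 7.0 with MOPS; DMSO diluent. Yeast inoculum 5 × 10^3 ± 0.2 CFU/mL. Moulds grown on Sabouraud agar 3–10 days before spore harvest, final inoculum 0.5-5 × 10^4 CFU/mL, checked in a Bürker chamber. Incubated dark, humid, 35 °C, read at 24 and 48 h visually and at 540 nm. MIC taken as ≥80% (yeasts) or ≥50% (filamentous) growth reduction versus control.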

[28] = tested on: Candida albicans; test: Antifungal activity against Candida albicans ATCC 44859 after 48 hrs by microdilution broth method; type: functional; conditions: ATCC 44859, 48 h; in short: as §3
[29] = tested on: Candida tropicalis; test: Antifungal activity against Candida tropicalis 156 after 24 hrs by microdilution broth method; type: functional; conditions: Candida tropicalis, 156, 24 h; in short: as §3
[30] = tested on: Candida tropicalis; test: Antifungal activity against Candida tropicalis 156 after 48 hrs by microdilution broth method; type: functional; conditions: Candida tropicalis, 156, 48 h; in short: as §3
[31] = tested on: Pichia kudriavzevii; test: Antifungal activity against Candida krusei E28 after 24 hrs by microdilution broth method; type: functional; conditions: E28, 24 h; in short: as §3
[32] = tested on: Pichia kudriavzevii; test: Antifungal activity against Candida krusei E28 after 48 hrs by microdilution broth method; type: functional; conditions: E28, 48 h; in short: as §3
[33] = tested on: Nakaseomyces glabratus; test: Antifungal activity against Candida glabrata 20/I after 24 hrs by microdilution broth method; type: functional; in short: as §3
[34] = tested on: Nakaseomyces glabratus; test: Antifungal activity against Candida glabrata 20/I after 48 hrs by microdilution broth method; type: functional; in short: as §3
[35] = tested on: Trichosporon asahii; test: Antifungal activity against Trichosporon asahii 1188 after 24 hrs by microdilution broth method; type: functional; conditions: Trichosporon asahii, 1188, 24 h; in short: as §3
[36] = tested on: Trichosporon asahii; test: Antifungal activity against Trichosporon asahii 1188 after 48 hrs by microdilution broth method; type: functional; conditions: Trichosporon asahii, 1188, 48 h; in short: as §3
[37] = tested on: Aspergillus fumigatus; test: Antifungal activity against Aspergillus fumigatus 231 after 24 hrs by microdilution broth method; type: functional; conditions: Aspergillus fumigatus, 231, 24 h; in short: as §3
[38] = tested on: Aspergillus fumigatus; test: Antifungal activity against Aspergillus fumigatus 231 after 48 hrs by microdilution broth method; type: functional; conditions: Aspergillus fumigatus, 231, 48 h; in short: as §3
[39] = tested on: Lichtheimia corymbifera; test: Antifungal activity against Absidia corymbifera 272 after 24 hrs by microdilution broth method; type: functional; conditions: Lichtheimia corymbifera, 272, 24 h; in short: as §3
[40] = tested on: Lichtheimia corymbifera; test: Antifungal activity against Absidia corymbifera 272 after 48 hrs by microdilution broth method; type: functional; conditions: Lichtheimia corymbifera, 272, 48 h; in short: as §3
[41] = tested on: Trichophyton mentagrophytes; test: Antifungal activity against Trichophyton mentagrophytes 445 after 24 hrs by microdilution broth method; type: functional; conditions: Trichophyton mentagrophytes, 445, 24 h
[42] = tested on: Trichophyton mentagrophytes; test: Antifungal activity against Trichophyton mentagrophytes 445 after 48 hrs by microdilution broth method; type: functional; conditions: Trichophyton mentagrophytes, 445, 48 h
[43] = tested on: HepG2; test: Cytotoxicity against human HepG2 cells after 24 hrs […]; type: cell-based; conditions: HepG2, 24 h
[44] = Selectivity index, ratio of CI50 for human HepG2 cells to MIC100 for Mycobacterium tuberculosis H37Rv 331/88

## O=C(Nc1cc(C(F)(F)F)cc(C(F)(F)F)c1)c1cc([N+](=O)[O-])ccc1O
[1]
  MIC: 16 µM (≈ 6.31 µg/mL)
[2]
  MIC: 16 µM (≈ 6.31 µg/mL)
[3]
  MIC: 32 µM (≈ 12.6 µg/mL)
[4]
  MIC: 32 µM (≈ 12.6 µg/mL)
[5]
  MIC: 16 µM (≈ 6.31 µg/mL)
[6]
  MIC: 32 µM (≈ 12.6 µg/mL)
[7]
  MIC: 32 µM (≈ 12.6 µg/mL)
[8]
  MIC: 16 µM (≈ 6.31 µg/mL)
[9]
  MIC: 32 µM (≈ 12.6 µg/mL)
[10]
  MIC: 32 µM (≈ 12.6 µg/mL)
[11]
  MIC: 3.9 µM (≈ 1.54 µg/mL)
[12]
  MIC: 3.9 µM (≈ 1.54 µg/mL)
[13]
  MIC: 7.81 µM (≈ 3.08 µg/mL)
[14]
  MIC: 7.81 µM (≈ 3.08 µg/mL)
[15]
  MIC: 15.6 µM (≈ 6.16 µg/mL)
[16]
  MIC: 15.6 µM (≈ 6.16 µg/mL)
[17]
  MIC: 500 µM (≈ 197 µg/mL)
[18]
  MIC: 500 µM (≈ 197 µg/mL)
[19]
  MIC: > 500 µM
[20]
  MIC: > 500 µM
[21]
  MIC: > 500 µM
[22]
  MIC: > 500 µM
[23]
  MIC: > 500 µM
[24]
  MIC: > 500 µM
[25]
  MIC: > 500 µM
[26]
  MIC: > 500 µM
[27]
  MIC: > 500 µM
[28]
  MIC: > 500 µM
[29]
  MIC: > 500 µM
[30]
  MIC: > 500 µM
[31]
  MIC: > 500 µM
[32]
  MIC: > 500 µM
[33]
  MIC: > 500 µM
[34]
  MIC: > 500 µM
[35]
  MIC: > 500 µM
[36]
  MIC: > 500 µM
[37]
  MIC: > 500 µM
[38]
  MIC: > 500 µM
[39]
  MIC: > 500 µM
[40]
  MIC: > 500 µM
[41]
  MIC: > 500 µM
[42]
  MIC: > 500 µM
[43]
  IC50: 13.9 µM
[44]
  Selectivity Index: 0.869
